Columns and labels:
Assay type in all cases: functional
[1] = system: Staphylococcus aureus; assay: Antimicrobial activity against methicillin-sensitive Staphylococcus aureus ATCC 29213 after 18 hrs by agar dilution assay; conditions: ATCC 29213, 18 h
[2] = system: Staphylococcus aureus; assay: Antimicrobial activity against methicillin-sensitive Staphylococcus aureus isolate 15 after 18 hrs by agar dilution assay; conditions: isolate 15, 18 h
[3] = system: Staphylococcus aureus; assay: Antimicrobial activity against methicillin-sensitive Staphylococcus aureus isolate 13-17 after 18 hrs by agar dilution assay; conditions: isolate 13-17, 18 h
[4] = system: Staphylococcus aureus; assay: Antimicrobial activity against methicillin-sensitive Staphylococcus aureus isolate 13-19 after 18 hrs by agar dilution assay; conditions: isolate 13-19, 18 h
[5] = system: Staphylococcus aureus; assay: Antimicrobial activity against methicillin-sensitive Staphylococcus aureus isolate 13-20 after 18 hrs by agar dilution assay; conditions: isolate 13-20, 18 h
[6] = system: Staphylococcus aureus; assay: Antimicrobial activity against methicillin-sensitive Staphylococcus aureus isolate 13-21 after 18 hrs by agar dilution assay; conditions: isolate 13-21, 18 h
[7] = system: Staphylococcus epidermidis; assay: Antimicrobial activity against methicillin-sensitive Staphylococcus epidermidis ATCC 12228 after 18 hrs by agar dilution assay; conditions: ATCC 12228, 18 h
[8] = system: Staphylococcus epidermidis; assay: Antimicrobial activity against methicillin-sensitive Staphylococcus epidermidis isolate 13-1 after 18 hrs by agar dilution assay; conditions: isolate 13-1, 18 h
[9] = system: Staphylococcus saprophyticus; assay: Antimicrobial activity against Staphylococcus saprophyticus ATCC 15305 after 18 hrs by agar dilution assay; conditions: ATCC 15305, 18 h
[10] = system: Staphylococcus hominis; assay: Antimicrobial activity against Staphylococcus hominis ATCC 35982 after 18 hrs by agar dilution assay; conditions: ATCC 35982, 18 h
[11] = system: Staphylococcus aureus; assay: Antimicrobial activity against methicillin-resistant Staphylococcus aureus ATCC 33591 after 18 hrs by agar dilution assay; conditions: ATCC 33591, 18 h
How it was run: (§1)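 Drug-resistant S. aureus (MRSA/VISA) panel. It includes ATCC reference strains and clinical isolates from patients in Chinese hospitals. MIC was determined by standard methods and reported in μg/mL, with levofloxacin as the reference drug.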

[12] = system: Staphylococcus aureus; assay: Antimicrobial activity against methicillin-resistant Staphylococcus aureus isolate 13-18 after 18 hrs by agar dilution assay; conditions: isolate 13-18, 18 h; how it was run: as §1
[13] = system: Staphylococcus aureus; assay: Antimicrobial activity against methicillin-resistant Staphylococcus aureus isolate 13-23 after 18 hrs by agar dilution assay; conditions: isolate 13-23, 18 h; how it was run: as §1
[14] = system: Staphylococcus aureus; assay: Antimicrobial activity against methicillin-resistant Staphylococcus aureus isolate 12-3 after 18 hrs by agar dilution assay; conditions: isolate 12-3, 18 h; how it was run: as §1
[15] = system: Staphylococcus aureus; assay: Antimicrobial activity against methicillin-resistant Staphylococcus aureus isolate 12-8 after 18 hrs by agar dilution assay; conditions: isolate 12-8, 18 h; how it was run: as §1
[16] = system: Staphylococcus aureus; assay: Antimicrobial activity against methicillin-resistant Staphylococcus aureus isolate 12-13 after 18 hrs by agar dilution assay; conditions: isolate 12-13, 18 h; how it was run: as §1
[17] = system: Staphylococcus aureus; assay: Antimicrobial activity against methicillin-resistant Staphylococcus aureus isolate 12-16 after 18 hrs by agar dilution assay; conditions: isolate 12-16, 18 h; how it was run: as §1
[18] = system: Staphylococcus aureus; assay: Antimicrobial activity against methicillin-resistant Staphylococcus aureus ATCC-BAA-1708 after 18 hrs by agar dilution assay; conditions: ATCC-BAA-1708, 18 h; how it was run: as §1
[19] = system: Staphylococcus aureus; assay: Antimicrobial activity against vancomycin-intermediate Staphylococcus aureus ATCC 700698 after 18 hrs by agar dilution assay; conditions: ATCC 700698, 18 h
How it was run: (§2)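 MICs in μg/mL against drug-resistant S. aureus (MRSA/VISA) by standard methods, with levofloxacin as the reference drug. ATCC strains were used.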

[20] = system: Staphylococcus aureus; assay: Antimicrobial activity against vancomycin-intermediate Staphylococcus aureus ATCC 700699 after 18 hrs by agar dilution assay; conditions: ATCC 700699, 18 h; how it was run: as §2

COc1ccc2c(c[n+]3c4c2ccc2c5c(cc(c24)CC3)OCO5)c1NC(=O)C12CC3CC(CC(C3)C1)C2.[Cl-]
MIC [1]: > 64 µg/mL | MIC [2]: > 64 µg/mL | MIC [3]: > 64 µg/mL | MIC [4]: > 64 µg/mL | MIC [5]: > 64 µg/mL | MIC [6]: > 64 µg/mL | MIC [7]: > 64 µg/mL | MIC [8]: > 64 µg/mL | MIC [9]: > 64 µg/mL | MIC [10]: > 64 µg/mL | MIC [11]: > 64 µg/mL | MIC [12]: > 64 µg/mL | MIC [13]: > 64 µg/mL | MIC [14]: > 64 µg/mL | MIC [15]: > 64 µg/mL | MIC [16]: > 64 µg/mL | MIC [17]: > 64 µg/mL | MIC [18]: > 64 µg/mL | MIC [19]: > 64 µg/mL | MIC [20]: > 64 µg/mL

COc1ccc2c(c[n+]3c4c2ccc2c5c(cc(c24)CC3)OCO5)c1OCC(=O)c1ccc(F)cc1.[Br-]
MIC [1]: 64 µg/mL | MIC [2]: 8 µg/mL | MIC [3]: 16 µg/mL | MIC [4]: 8 µg/mL | MIC [5]: 16 µg/mL | MIC [6]: 8 µg/mL | MIC [7]: 8 µg/mL | MIC [8]: 8 µg/mL | MIC [9]: 32 µg/mL | MIC [10]: 32 µg/mL | MIC [11]: 8 µg/mL | MIC [12]: 16 µg/mL | MIC [13]: 8 µg/mL | MIC [14]: 8 µg/mL | MIC [15]: 8 µg/mL | MIC [16]: 8 µg/mL | MIC [17]: 16 µg/mL | MIC [18]: 64 µg/mL | MIC [19]: > 64 µg/mL | MIC [20]: > 64 µg/mL

COc1ccc2c(c[n+]3c4c2ccc2c5c(cc(c24)CC3)OCO5)c1OCC(=O)c1ccccc1.[Br-]
MIC [1]: 16 µg/mL | MIC [2]: 32 µg/mL | MIC [3]: 16 µg/mL | MIC [4]: 16 µg/mL | MIC [5]: 32 µg/mL | MIC [6]: 16 µg/mL | MIC [7]: 8 µg/mL | MIC [8]: 64 µg/mL | MIC [9]: 16 µg/mL | MIC [10]: 32 µg/mL | MIC [11]: 16 µg/mL | MIC [12]: 32 µg/mL | MIC [13]: 16 µg/mL | MIC [14]: 16 µg/mL | MIC [15]: 16 µg/mL | MIC [16]: 32 µg/mL | MIC [17]: 32 µg/mL | MIC [18]: 32 µg/mL | MIC [19]: > 64 µg/mL | MIC [20]: > 64 µg/mL

COc1ccc2c(c[n+]3c4c2ccc2c5c(cc(c24)CC3)OCO5)c1NC(=O)c1cc(C)n(C)n1.[Cl-]
MIC [1]: 16 µg/mL | MIC [2]: 16 µg/mL | MIC [3]: 16 µg/mL | MIC [4]: 8 µg/mL | MIC [5]: 8 µg/mL | MIC [6]: 16 µg/mL | MIC [7]: 32 µg/mL | MIC [8]: > 64 µg/mL | MIC [9]: > 64 µg/mL | MIC [10]: > 64 µg/mL | MIC [11]: 64 µg/mL | MIC [12]: 32 µg/mL | MIC [13]: 8 µg/mL | MIC [14]: 32 µg/mL | MIC [15]: 32 µg/mL | MIC [16]: 16 µg/mL | MIC [17]: 16 µg/mL | MIC [18]: 16 µg/mL | MIC [19]: > 64 µg/mL | MIC [20]: 4 µg/mL

COc1ccc2c(c[n+]3c4c2ccc2c5c(cc(c24)CC3)OCO5)c1OCC(=O)c1ccc(C(F)(F)F)cc1.[Br-]
MIC [1]: > 64 µg/mL | MIC [2]: > 64 µg/mL | MIC [3]: > 64 µg/mL | MIC [4]: > 64 µg/mL | MIC [5]: > 64 µg/mL | MIC [6]: > 64 µg/mL | MIC [7]: > 64 µg/mL | MIC [8]: > 64 µg/mL | MIC [9]: > 64 µg/mL | MIC [10]: > 64 µg/mL | MIC [11]: > 64 µg/mL | MIC [12]: > 64 µg/mL | MIC [13]: > 64 µg/mL | MIC [14]: > 64 µg/mL | MIC [15]: > 64 µg/mL | MIC [16]: > 64 µg/mL | MIC [17]: > 64 µg/mL | MIC [18]: > 64 µg/mL | MIC [19]: > 64 µg/mL | MIC [20]: > 64 µg/mL

C[C@H]1COc2c(N3CCN(C)CC3)c(F)cc3c(=O)c(C(=O)O)cn1c23.C[C@H]1COc2c(N3CCN(C)CC3)c(F)cc3c(=O)c(C(=O)O)cn1c23.O [LEVOFLOXACIN]
MIC [1]: 0.06 µg/mL | MIC [2]: 0.125 µg/mL | MIC [3]: 0.125 µg/mL | MIC [4]: 0.5 µg/mL | MIC [5]: 0.125 µg/mL | MIC [6]: 0.25 µg/mL | MIC [7]: 0.06 µg/mL | MIC [8]: 0.125 µg/mL | MIC [9]: 0.5 µg/mL | MIC [10]: 0.125 µg/mL | MIC [11]: 0.125 µg/mL | MIC [12]: 32 µg/mL | MIC [13]: 32 µg/mL | MIC [14]: 32 µg/mL | MIC [15]: 32 µg/mL | MIC [16]: 32 µg/mL | MIC [17]: 32 µg/mL | MIC [18]: 16 µg/mL | MIC [19]: 32 µg/mL | MIC [20]: 2 µg/mL

COc1ccc(CNc2c(OC)ccc3c2c[n+]2c4c3ccc3c5c(cc(c34)CC2)OCO5)cc1.[Cl-]
MIC [7]: 8 µg/mL | MIC [8]: 64 µg/mL | MIC [9]: 16 µg/mL | MIC [10]: 8 µg/mL | MIC [19]: 16 µg/mL | MIC [20]: > 64 µg/mL

Reference: ChEMBL document CHEMBL4145598, “Discovery and Development of 8-Substituted Cycloberberine Derivatives as Novel Antibacterial Agents against MRSA” (ACS Med Chem Lett, 2018)
